Active and inactive are the calls of the source.
Tests used:
Histone deacetylase 1 [1] = biological target: T1, Histone deacetylase 1 (Homo sapiens, UniProt Q13547); assay: Inhibition of human recombinant HDAC1 using Boc-lys(Ac)-AMC as substrate preincubated for 20 mins with substrate measured after 60 mins by fluorescence analysis
[2] = Growth inhibition of human WI38 cells after 96 hrs by sulphorhodamine B assay; assay type: cell-based; details: WI-38 cells
Outline: (§1)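 SRB growth assay; MCF7 and WI38 seeded 4000 cells/well, A549 2000 cells/well, attached overnight, then exposed to freshly made drug solutions (0.1 to 50 μM) for 96 h. Fixed with cold 10% TCA, stained with 0.4% SRB; absorbance at 540 nm as percent of untreated control, IC50 from mean absorbance.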

A549 = assay: Growth inhibition of human A549 cells after 96 hrs by sulphorhodamine B assay; assay type: functional; details: A549, 96 h; outline: as §1
[3] = biological target: T2, Histone deacetylase-like amidohydrolase (Alcaligenes sp. (strain DSM 11172) (Bordetella sp. (strain FB188))) (UniProt Q70I53); assay: Inhibition of Bordetella sp. (strain FB188) N-terminus His-tagged HDAH expressed in Escherichia coli BL21 (DE3) up to 100 uM; details: Alcaligenaceae bacterium FB188
T2 sequence (whole entry): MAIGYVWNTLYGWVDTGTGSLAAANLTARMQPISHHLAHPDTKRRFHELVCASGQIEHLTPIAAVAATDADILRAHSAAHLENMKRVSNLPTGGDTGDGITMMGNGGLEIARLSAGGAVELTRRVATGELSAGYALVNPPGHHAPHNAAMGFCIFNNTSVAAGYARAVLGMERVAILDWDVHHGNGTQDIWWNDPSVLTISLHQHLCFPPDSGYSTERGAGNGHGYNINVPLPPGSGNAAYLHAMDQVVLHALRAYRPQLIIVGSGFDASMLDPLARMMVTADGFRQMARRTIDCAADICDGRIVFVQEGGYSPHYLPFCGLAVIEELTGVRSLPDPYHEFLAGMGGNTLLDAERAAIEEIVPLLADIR
Outline: (§2)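 Recombinant N-terminal His6-tagged HDAH from Bordetella strain FB188, expressed in E. coli BL21, purified on zinc-loaded His-Trap column, eluted with 500 mM imidazole, dialyzed into assay buffer (>98% pure by SDS-PAGE). Tested directly against compounds; thiols generated in situ from disulfides with TCEP.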

[4] = biological target: T3, Protein deacetylase HDAC6 (Homo sapiens, UniProt Q9UBN7); assay: Inhibition of human recombinant HDAC6 using Boc-lys(Ac)-AMC as substrate preincubated for 20 mins with substrate measured after 60 mins by fluorescence analysis
T3 sequence (Q9UBN7 whole entry): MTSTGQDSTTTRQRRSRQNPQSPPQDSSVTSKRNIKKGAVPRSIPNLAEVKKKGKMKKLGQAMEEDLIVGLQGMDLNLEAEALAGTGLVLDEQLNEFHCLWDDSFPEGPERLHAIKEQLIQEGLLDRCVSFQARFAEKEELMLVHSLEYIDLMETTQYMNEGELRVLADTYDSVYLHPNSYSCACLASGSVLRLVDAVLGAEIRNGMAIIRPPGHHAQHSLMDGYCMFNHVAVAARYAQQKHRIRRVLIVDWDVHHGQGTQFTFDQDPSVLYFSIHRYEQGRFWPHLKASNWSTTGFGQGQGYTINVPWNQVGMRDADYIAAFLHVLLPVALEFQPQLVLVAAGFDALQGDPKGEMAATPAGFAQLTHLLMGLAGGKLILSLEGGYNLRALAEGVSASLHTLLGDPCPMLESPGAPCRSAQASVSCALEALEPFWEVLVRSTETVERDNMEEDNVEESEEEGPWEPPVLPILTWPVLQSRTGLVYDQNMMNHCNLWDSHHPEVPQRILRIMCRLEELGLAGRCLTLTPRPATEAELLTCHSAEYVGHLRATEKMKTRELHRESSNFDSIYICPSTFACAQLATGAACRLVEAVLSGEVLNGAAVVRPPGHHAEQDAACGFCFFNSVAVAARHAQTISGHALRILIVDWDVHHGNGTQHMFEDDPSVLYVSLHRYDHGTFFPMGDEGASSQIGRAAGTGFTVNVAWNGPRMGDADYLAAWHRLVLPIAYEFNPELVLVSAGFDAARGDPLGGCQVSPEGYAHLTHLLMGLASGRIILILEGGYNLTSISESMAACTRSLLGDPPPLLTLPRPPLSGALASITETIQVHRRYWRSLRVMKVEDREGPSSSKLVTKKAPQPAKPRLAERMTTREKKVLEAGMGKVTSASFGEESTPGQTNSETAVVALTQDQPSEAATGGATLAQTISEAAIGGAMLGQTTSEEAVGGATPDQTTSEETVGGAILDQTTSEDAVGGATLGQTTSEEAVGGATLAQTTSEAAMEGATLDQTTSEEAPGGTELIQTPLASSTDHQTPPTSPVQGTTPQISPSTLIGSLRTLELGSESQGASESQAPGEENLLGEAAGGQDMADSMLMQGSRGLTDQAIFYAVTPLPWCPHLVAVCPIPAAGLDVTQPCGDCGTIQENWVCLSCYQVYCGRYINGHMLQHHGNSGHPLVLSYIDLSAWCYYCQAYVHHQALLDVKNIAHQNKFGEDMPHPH

[5] = biological target: T4, Histone deacetylase-like amidohydrolase (Alcaligenes sp. (strain DSM 11172) (Bordetella sp. (strain FB188)), UniProt Q70I53); assay: Inhibition of Bordetella sp. (strain FB188) N-terminus His-tagged HDAH expressed in Escherichia coli BL21 (DE3); parameters: species or system Alcaligenaceae bacterium FB188; outline: as §2
T4 sequence (Q70I53 whole entry): T2 sequence (whole entry)

MCF7 [6] = assay: Growth inhibition of human MCF7 cells after 96 hrs by sulphorhodamine B assay; assay type: functional; details: MCF7, 96 h; outline: as §1
[7] = biological target: T5, Protein deacetylase HDAC6 (Homo sapiens) (UniProt Q9UBN7); assay: Inhibition of HDAC6 in human MCF7 cells assessed as change in tubulin acetylation level at 1 uM after 24 hrs by Western blot analysis; assay type: cell-based
T5 sequence (whole entry): T3 sequence (Q9UBN7 whole entry)
Outline: (§3)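 MCF7 cells (5 × 10^6 per T75 flask) treated 24 h, harvested by trypsinization, lysed in RIPA on ice; 50 μg total protein resolved on 12% SDS-PAGE, transferred to nitrocellulose and probed for histone, acetylated histone, tubulin, acetylated tubulin, p21 and actin. Untreated cells as negative control.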

Histone deacetylase 8 = biological target: T6, Histone deacetylase 8 (Homo sapiens, UniProt Q9BY41); assay: Inhibition of human recombinant HDAC8 using Boc-lys(Ac)-AMC as substrate preincubated for 20 mins with substrate measured after 60 mins by fluorescence analysis
T6 sequence (Q9BY41 whole entry): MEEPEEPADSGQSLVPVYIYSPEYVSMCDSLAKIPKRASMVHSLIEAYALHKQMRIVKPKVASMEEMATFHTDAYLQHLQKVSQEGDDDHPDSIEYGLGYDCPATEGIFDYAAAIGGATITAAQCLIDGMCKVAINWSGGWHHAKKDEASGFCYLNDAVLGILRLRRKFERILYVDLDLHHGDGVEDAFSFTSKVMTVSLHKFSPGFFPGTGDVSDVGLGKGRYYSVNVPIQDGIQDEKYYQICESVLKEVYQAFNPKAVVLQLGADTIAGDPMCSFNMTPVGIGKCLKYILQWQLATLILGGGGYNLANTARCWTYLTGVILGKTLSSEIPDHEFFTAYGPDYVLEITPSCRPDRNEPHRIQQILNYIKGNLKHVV

Histone deacetylase 1 [8] = biological target: T1, Histone deacetylase 1; assay: Inhibition of HDAC1 in human MCF7 cells assessed as up-regulation of acetylated histone H3 protein level at 1 uM after 24 hrs by Western blot analysis; assay type: cell-based; outline: as §3
MCF7 [9] = assay: Inhibition of Class 1 histone deacetylase in human MCF7 cells assessed as up-regulation of p21 protein level at 1 uM after 24 hrs by Western blot analysis; assay type: cell-based; outline: as §3
[10] = biological target: DNA (cytosine-5)-methyltransferase 1 (Homo sapiens, UniProt P26358); assay: Inhibition of full length N-terminal His6-tagged human DNMT1 at 120 uM after 1 hr by fluorescence analysis
DNA (cytosine-5)-methyltransferase 1, sequence (P26358 whole entry): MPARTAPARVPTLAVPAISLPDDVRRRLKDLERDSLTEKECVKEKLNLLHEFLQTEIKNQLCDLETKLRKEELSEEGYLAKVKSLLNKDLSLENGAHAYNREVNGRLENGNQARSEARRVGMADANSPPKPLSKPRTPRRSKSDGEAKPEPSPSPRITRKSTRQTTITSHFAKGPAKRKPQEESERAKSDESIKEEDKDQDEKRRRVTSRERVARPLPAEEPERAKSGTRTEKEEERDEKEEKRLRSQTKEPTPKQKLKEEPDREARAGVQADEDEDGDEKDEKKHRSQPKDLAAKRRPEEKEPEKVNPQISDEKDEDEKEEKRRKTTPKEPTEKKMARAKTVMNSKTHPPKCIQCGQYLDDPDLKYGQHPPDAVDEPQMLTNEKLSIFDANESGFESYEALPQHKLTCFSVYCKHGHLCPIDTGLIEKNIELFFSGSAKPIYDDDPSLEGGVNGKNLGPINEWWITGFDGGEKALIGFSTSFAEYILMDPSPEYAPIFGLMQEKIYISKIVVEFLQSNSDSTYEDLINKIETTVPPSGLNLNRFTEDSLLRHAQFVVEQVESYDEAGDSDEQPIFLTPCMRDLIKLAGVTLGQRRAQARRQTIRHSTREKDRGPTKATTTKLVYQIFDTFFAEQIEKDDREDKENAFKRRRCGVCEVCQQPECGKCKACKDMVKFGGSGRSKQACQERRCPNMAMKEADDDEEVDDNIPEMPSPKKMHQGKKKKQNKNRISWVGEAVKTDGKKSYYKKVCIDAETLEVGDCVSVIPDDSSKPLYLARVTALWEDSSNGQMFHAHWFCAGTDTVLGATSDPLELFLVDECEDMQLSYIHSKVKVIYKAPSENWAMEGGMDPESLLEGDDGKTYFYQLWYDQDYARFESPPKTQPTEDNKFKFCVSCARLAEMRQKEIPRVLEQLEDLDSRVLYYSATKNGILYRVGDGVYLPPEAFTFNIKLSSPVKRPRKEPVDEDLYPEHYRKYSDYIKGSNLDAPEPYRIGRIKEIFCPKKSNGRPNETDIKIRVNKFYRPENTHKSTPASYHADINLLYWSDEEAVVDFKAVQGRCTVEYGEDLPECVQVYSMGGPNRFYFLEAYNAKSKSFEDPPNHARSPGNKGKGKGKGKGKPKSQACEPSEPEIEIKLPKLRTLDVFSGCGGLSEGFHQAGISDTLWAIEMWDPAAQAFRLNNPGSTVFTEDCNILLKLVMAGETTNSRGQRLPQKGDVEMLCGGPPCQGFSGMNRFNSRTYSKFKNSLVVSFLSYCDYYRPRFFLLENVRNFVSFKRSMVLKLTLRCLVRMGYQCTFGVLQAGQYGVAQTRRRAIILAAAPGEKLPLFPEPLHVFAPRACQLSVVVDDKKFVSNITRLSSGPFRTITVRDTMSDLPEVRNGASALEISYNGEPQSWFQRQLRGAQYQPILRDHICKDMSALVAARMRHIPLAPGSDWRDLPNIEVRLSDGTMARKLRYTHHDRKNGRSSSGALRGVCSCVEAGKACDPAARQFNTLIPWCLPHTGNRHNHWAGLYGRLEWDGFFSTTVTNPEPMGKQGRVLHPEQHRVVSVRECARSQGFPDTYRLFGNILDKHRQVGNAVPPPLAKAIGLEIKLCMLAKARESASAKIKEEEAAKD
Outline: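 Baculovirus-expressed DNMT1 (80 nM final) with SAM (10 μM final) and hemimethylated hairpin oligo (125 nM final) in MOPS buffer pH 6.5 with 1 mM DTT, 1 h room temperature. Stopped with Gla1 plus 125 μM SAH, developed 7 h; fluorescence Ex 485/Em 520 nm. Thiols made in situ by TCEP reduction; no SAM as full-inhibition control.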

Bacteria [11] = assay: Inhibition of bacterial DNA cytosine-C5 methyltransferase, M.SssI at 5 uM
Outline: (§4)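 One unit M.SssI with 1 μg bacteriophage λ DNA in NEBuffer2 (pH 7.9, 1 mM DTT) plus 160 μM SAM, ±inhibitor, 2 h at 37 °C; heat-inactivated 65 °C 20 min. Methylation read by BstUI digestion (10 units, 1 h 60 °C) and 1.5% agarose gel electrophoresis; run four times with positive and negative controls.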

Bacteria [12] = assay: Inhibition of bacterial DNA cytosine-C5 methyltransferase, M.SssI at 50 uM; outline: as §4
MCF7 [13] = assay: Inhibition of Class 1 histone deacetylase in human MCF7 cells assessed as up-regulation of p21 protein level at 0.5 uM after 24 hrs by Western blot analysis; assay type: cell-based; outline: as §3

T1 sequence (Q13547 whole entry): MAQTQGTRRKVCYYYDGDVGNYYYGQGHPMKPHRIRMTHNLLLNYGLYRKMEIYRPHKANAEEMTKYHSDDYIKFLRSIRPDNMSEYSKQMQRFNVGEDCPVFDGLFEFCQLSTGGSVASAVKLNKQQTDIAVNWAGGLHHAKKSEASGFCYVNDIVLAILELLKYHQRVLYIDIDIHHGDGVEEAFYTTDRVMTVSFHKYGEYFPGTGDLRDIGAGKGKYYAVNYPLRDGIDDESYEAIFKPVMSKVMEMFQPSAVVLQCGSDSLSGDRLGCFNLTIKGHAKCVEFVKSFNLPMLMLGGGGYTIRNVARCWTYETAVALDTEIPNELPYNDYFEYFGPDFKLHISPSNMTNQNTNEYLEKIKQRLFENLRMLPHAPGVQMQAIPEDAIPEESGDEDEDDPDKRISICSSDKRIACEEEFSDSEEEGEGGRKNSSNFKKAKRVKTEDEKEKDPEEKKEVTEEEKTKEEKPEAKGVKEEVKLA

Compound | IC50 (Histone deacetylase 1 [1]) | GI50 at 96 h [2] | GI50 (A549) | inhibition [3] | IC50 [4] | IC50 [5] | GI50 (MCF7 [6]) | inhibition [7] | IC50 (Histone deacetylase 8) | inhibition (Histone deacetylase 1 [8]) | inhibition (MCF7 [9]) | inhibition [10] | inhibition (Bacteria [11]) | inhibition (Bacteria [12]) | inhibition (MCF7 [13])
CO/N=C(\Cc1ccc(O)c(Br)c1)C(=O)NCCSSCCNC(=O)/C(Cc1ccc(O)c(Br)c1)=N/OC | 0.38 µM | > 50 µM | 49.5 µM | inactive | 9.5 µM |  |  |  |  |  |  |  |  |  | 
O=C(CCCNC(=O)/C(Cc1ccc(O)c(Br)c1)=N/O)NO | 0.31 µM |  |  | Active | 1.7 µM | 5.25 µM |  |  |  |  |  |  |  |  | 
O=C(NCCSSCCNC(=O)/C(Cc1ccccc1)=N/O)/C(Cc1ccccc1)=N/O |  | > 50 µM | 16.3 µM | inactive |  |  | 11.1 µM |  |  |  |  |  |  |  | 
O=C(CCNC(=O)/C(Cc1ccc(O)c(Br)c1)=N/O)NO | 0.002 µM | 7.86 µM | 1.59 µM | Active | 0.19 µM | 0.31 µM | 1.13 µM | inactive | 1.5 µM | Active | Active |  |  |  | 
O=C(NCCSSCCNC(=O)/C(Cc1ccc(F)c(Br)c1)=N/O)/C(Cc1ccc(F)c(Br)c1)=N/O |  | 1.8 µM | 2.73 µM | inactive |  |  | 1 µM |  |  |  |  |  |  |  | 
CO/N=C(\Cc1ccc(O)c(Br)c1)C(=O)NCCS | 0.027 µM | 24.2 µM | 10.6 µM | inactive | 0.22 µM |  | 19.3 µM |  |  |  |  | inactive |  |  | 
O=C(NCCS)/C(Cc1ccc(O)c(Br)c1)=N/O | 0.0009 µM | 3.4 µM | 2.53 µM | inactive |  | 30.2 µM | 2.35 µM |  | 1.3 µM |  |  | inactive | Active | Active | 
O=C(Cc1ccc(O)c(Br)c1)C(=O)NCCSSCCNC(=O)C(=O)Cc1ccc(O)c(Br)c1 | 5 µM | 33.1 µM | 15.2 µM | inactive | 9 µM |  | 13.1 µM |  |  |  |  |  |  |  | 
COc1cc(C/C(=N\O)C(=O)NCCSSCCNC(=O)/C(Cc2cc(Br)c(OC)c(OC)c2)=N/O)cc(Br)c1OC |  | 2.14 µM | 2.51 µM | inactive |  |  | 0.72 µM |  |  |  |  |  |  |  | 
COc1ccc(C/C(=N\O)C(=O)NCCS)cc1Br | 0.0018 µM | 1.13 µM | 0.16 µM | inactive | 3.2 µM |  | 0.61 µM |  |  |  |  | inactive |  |  | 
CC(/C=C/C(=O)NO)=C\[C@@H](C)C(=O)c1ccc(N(C)C)cc1 |  |  |  |  |  |  |  |  |  |  |  |  |  |  | Active
O=C(Cc1ccc(O)c(Br)c1)C(=O)NCCS | 0.4 µM | 42.6 µM | 43 µM | inactive | 1 µM |  | 35.4 µM |  |  |  |  |  |  |  | 
CO/N=C(\Cc1ccc(O)c(Br)c1)C(=O)NCCSC | 11 µM | > 50 µM | > 50 µM | inactive | > 50 µM |  | > 50 µM |  |  |  |  |  |  |  | 
COc1cc(C/C(=N\O)C(=O)NCCS)cc(Br)c1OC | 0.001 µM | 4.31 µM | 4.4 µM | inactive | 0.51 µM |  | 2.25 µM |  |  |  |  | inactive |  |  | 
O=C(O)CCP(CCC(=O)O)CCC(=O)O | > 25 µM | > 50 µM | > 50 µM |  | > 25 µM |  | > 50 µM |  |  |  |  |  |  |  | 
O=C(NCCS)/C(Cc1ccccc1)=N/O | 0.012 µM | 10.9 µM | 15.2 µM | inactive | 3.3 µM |  | 9.38 µM |  |  |  |  | inactive |  |  | 
CSCCNC(=O)/C(Cc1ccc(O)c(Br)c1)=N/N | 50 µM | > 50 µM | > 50 µM | inactive | > 50 µM |  | > 50 µM |  |  |  |  |  |  |  | 
CSCCNC(=O)/C(Cc1ccc(O)c(Br)c1)=N/O | 7.7 µM | > 50 µM | > 50 µM | inactive | > 50 µM |  | > 50 µM |  |  |  |  |  |  |  | 
O=C(NCCS)/C(Cc1ccc(F)c(Br)c1)=N/O | 0.001 µM | 7.72 µM | 6.24 µM | inactive | 0.64 µM |  | 2.87 µM |  |  |  |  | inactive |  |  | 

From ChEMBL document CHEMBL2046381, “Defining the mechanism of action and enzymatic selectivity of psammaplin A against its epigenetic targets” (J Med Chem, 2012)
